Screening results: PubChem, several laboratories
The full list was thinned out, with hits kept by preference.
DAT uptake mod = modulates human dopamine transporter uptake under cocaine. B-score at 10 µM. LLC-PK1 hDAT cells, [14C]-dopamine uptake with cocaine IC80; actives deviate in either direction. Q01959. AID 449768. 110,000 compounds, 1.3% hits;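 active means Z score or B-score, a plate-position-corrected score, falls beyond the plate's 99.7% confidence bounds, in either direction; inactive means both scores lie inside the 99.7% bounds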;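 further: scored against the spread of the other compound wells on the same plate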
WNV NS2B-NS3 inh = blocks West Nile virus NS2B-NS3 protease activity. P06935. 65,000 compounds, 0.18% hits. AID 577. z-score (no concentration beside the values). WNV NS2B-NS3 protease, fluorogenic substrate Ex360/Em465; stronger effect = lower value; in the data active means z-score below about -3
Target sequence (P06935 1371-1501 limits assumed): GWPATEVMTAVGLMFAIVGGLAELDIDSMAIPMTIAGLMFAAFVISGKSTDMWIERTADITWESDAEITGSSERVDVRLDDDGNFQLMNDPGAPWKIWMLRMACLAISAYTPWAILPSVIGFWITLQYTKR
Target sequence (P06935 1502-1679 limits assumed): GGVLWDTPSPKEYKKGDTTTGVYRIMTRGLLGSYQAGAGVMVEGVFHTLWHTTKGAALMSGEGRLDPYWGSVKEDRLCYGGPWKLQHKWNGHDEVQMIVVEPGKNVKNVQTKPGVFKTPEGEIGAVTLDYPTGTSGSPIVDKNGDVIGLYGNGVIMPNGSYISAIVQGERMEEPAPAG
AP complement = alternative pathway complement inhibition, orthogonal assay. Human serum alternative complement pathway, LPS-coated ELISA, C3 deposition; tested in compound mixtures. inhibition, % at 5 µM. 62,000 compounds, 0.08% hits. AID 1235;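 active means inhibition above 30% in each of the two pooled mixtures holding the compound, so the lower value exceeds 30%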;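 further: 0% = serum in Mg-EGTA without compound and 100% = EDTA serum blank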
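Test system: human serum alternative complement pathway, C3 deposition on LPS-coated wells; also added: Plate-bound LPS; doses: 5 µM per compound in ten-compound mixtures; schedule: 1 h at 37 °C; detection: Anti-C3 ELISA, OD 450 nm; evaluation: percent inhibition of C3 deposition onto LPS; repeats: two pool placements per compound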
D1 allo mod = D1 dopamine receptor (human) allosteric modulation | AID 641 | HEK293 D1, CRE-luciferase, dopamine EC30 potentiation; actives deviate in either direction | 58,000 compounds, 5.9% hits | B-score at 10 µM;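 active means luminescence count or its row- and column-corrected plate score outside the 99.7% band of the plate's sample wells, on either side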
* marks the source's active call; other numbers are inactive results; · = no result given.

SMILES	DAT uptake mod	WNV NS2B-NS3 inh	AP complement	D1 allo mod
CCCCc1ccc(S(=O)(=O)Nc2cc(C)on2)cc1	1.2	-0.52	1	1.5
CCC(C)C(NC(=O)c1ccccc1NC(=O)c1ccc(OC)cc1)C(=O)NCc1ccco1 (stereo unspecified)	-1.2	-0.47	13	-4.7*
Clc1ccc(C2=Nn3c(nnc3-c3cccs3)SC2)cc1	-0.15	·	·	·
CC(C)OCCCn1c(=NC(=O)c2ccncc2)c(C#N)cc2c(=O)n3ccccc3nc21	-1.2	3.4	38*	0.34
COc1cc2c(cc1OC)C(C(=O)N1CCN(c3ccccc3)CC1)C(c1cccs1)N(C)C2=O (stereo unspecified)	0.23	·	·	·
CCc1ccc2nc(N3CCN(C)CC3)c(C#N)cc2c1	-0.42	-0.89	4	-4.9*
CC(=O)c1ccc(NC(=O)c2ccn[nH]2)cc1	-0.65	-0.99	1	-2.2*
Cc1cccc(C(=O)N/N=C/c2ccc(OCC(=O)N3CCCCC3)cc2)c1	2.2*	·	·	·
CCCCOC(=O)C1=C(C)Nc2ncnn2C1c1cccc(OC)c1OC (stereo unspecified)	-2.9*	-0.51	7	0.035
COc1ccc(S(=O)(=O)Cc2ccc(C(=O)N3CCc4ccccc4C3)o2)cc1	2.4*	1.4	18	-0.022
Cc1cc2n(n1)C(c1ccc(O)cc1)Nc1ccccc1-2 (stereo unspecified)	1.4	-0.29	3	0.0061
CC(=O)n1cc([C@@H]2C=C(C(=O)NCc3ccccc3)O[C@H](OCc3ccc(CO)cc3)C2)c2ccccc21	2.2*	·	·	·
Clc1ccc(OCc2nnc(SCCN3CCCCC3)n2Cc2ccco2)cc1	3.3*	-0.0038	5	-2
O=C(O)C1CCCN1C(=O)Oc1ccccc1 (stereo unspecified)	-0.24	-0.38	7	-2.6*
CC(NC(=O)c1cc2c(=O)n(C)c3ccccc3c2n1C)c1ccc2c(c1)OCCO2 (stereo unspecified)	0.31	-0.9	15	-4.6*
CC(=O)Nc1ccc(-c2nc3c(C)cccc3[nH]2)cc1	-8.1*	2.6	·	-1.2
Clc1ccc(-n2ncc3c(NCC4CCCO4)ncnc32)cc1 (stereo unspecified)	0.65	-0.49	6	-3.6*
CNCC(O)COc1ccccc1 (stereo unspecified)	-0.61	·	·	·
CCCSc1nnc(NC(=O)c2sc3nc(-c4cccs4)ccc3c2N)s1	0.012	-0.29	19	0.47
CN(C)/C=N/c1c(C#N)cnn1-c1ncnc2sc(-c3ccccc3)cc12	3.2*	-1.2	11	1
Cc1ccc(-c2nc3cc(N)ccc3o2)cc1	0.86	1.2	9	-3.7*
Cc1ccccc1NC(=O)c1ccc(F)c(S(=O)(=O)N2CCN(c3ccccn3)CC2)c1	-0.25	0.67	22	-2.2*
COCCn1c(=NC(=O)c2ccc3c(c2)OCO3)c(C#N)cc2c(=O)n3cccc(C)c3nc21	-2.2*	-0.29	8	0.7
CN1CCc2c(c3ccccc3n2C)C1	-0.59	·	·	·
COc1ccc(NC2=NC3(CCCCC3)N=C(N)N2)cc1	0.15	-0.71	12	-1.8
SMILES	DAT uptake mod	WNV NS2B-NS3 inh	AP complement	D1 allo mod
C=CCn1c(N)cc(=O)nc1SC(C)C(=O)Nc1cccc2ccccc12 (stereo unspecified)	-0.24	·	·	·
COc1ccc(OC)c(NC(=O)C(CCS(C)(=O)=O)NC(C)=O)c1 (stereo unspecified)	4.3*	-0.8	·	-0.41
CCn1c(-c2c[nH]c3ccccc23)n[nH]c1=S	0.22	-0.83	-2	0.52
Nc1nc(CN2CCN(c3ccc(F)cc3)CC2)nc(N2CCCc3ccccc32)n1	-2.7*	0.52	17	-0.43
CCN(CC)c1nc(C)c2c(c1C#N)CC(C)(C)OC2	-0.31	-1.9	·	·
O=C(Nc1ccccc1C(=O)N1CCOCC1)c1noc2c1CCCC2	3*	-0.4	30	0.21
O=C(O)CSc1nnc(-c2cccnc2)n1Cc1ccccc1	-7*	-0.89	9	-0.033
CCOCCCNC(=O)c1ccc2c(c1)OCO2	-0.45	1	-14	-0.51
CCCCCCOC(=O)C(C#N)c1nc2ccccc2nc1N1CCN(CC)CC1 (stereo unspecified)	3	-0.43	2	-4.1*
COC(=O)Cn1cnc2c(C#N)c3n(c2c1=O)CCCC3	0.098	·	·	·
Fc1ccccc1Cc1nnc2n1N=C(c1ccc(Cl)cc1)CS2	0.068	·	·	·
COC(=O)c1c(C)nc(C)c2c(=O)oc3ccccc3c12	-0.11	0.41	15	1
CC(C)=CCc1cc([C@@H]2CC(=O)c3ccc(O)c(CC=C(C)C)c3O2)ccc1O	-0.061	·	·	·
O=S(=O)(c1ccccc1)c1nc(-c2cccs2)oc1NCC1CCCO1 (stereo unspecified)	0.18	-0.17	-4	0.65
COC(=O)\C(C(C)=O)=C(/C=C/C=C/C=C/N(C)C)N(C)C	0.028	·	·	·
Cc1onc(-c2ccccc2)c1C(=O)N1CCCc2ccccc21	-1	-0.37	32*	0.6
CCCCCOc1ccc(/C=c2\sc3ncnn3c2=O)cc1	·	-0.77	19	0.78
Cc1ccc(S(=O)(=O)NCCC(=O)NC2CCCC2)cc1	·	1	-3	0.31
c1ccc2c(c1)OCC(c1nnc3sc(-c4cnccn4)nn13)O2 (stereo unspecified)	0.3	-1.6	-3	0.59
Cc1onc(-c2c(F)cccc2Cl)c1C(=O)NC1CCSC1=O (stereo unspecified)	0.038	·	·	·
COC(=O)C1=C(C)NC(=O)CC1c1cc2c(cc1Br)OCO2 (stereo unspecified)	-1	-0.76	16	0.59
C=CCn1c(COc2cccc3ccc(C)nc23)nnc1SCC(N)=O	0.88	-1.1	4	·
CCN(CC)c1nc(C)nc2c1cnn2CCc1ccccc1	1	·	·	·
Cc1ccc(-c2noc(CCC(=O)NCCCN3CCN(c4cccc(Cl)c4)CC3)n2)cc1	-0.071	-0.44	12	-3.9*
CC(C)Cn1c2nc3ccccc3nc2c2c(=O)n(CCN3CCOCC3)cnc21	0.49	-0.71	15	4.8*
SMILES	DAT uptake mod	WNV NS2B-NS3 inh	AP complement	D1 allo mod
Cc1ccc(-c2nnc(N3CCN(C(=O)CSc4ncn[nH]4)CC3)c3ccccc23)cc1	2.7*	-1.2	3	-1.9
CCOc1ccc(C(C)NC(=O)Nc2ccccc2C(=O)OC)cc1 (stereo unspecified)	-0.12	·	·	·
CCOC(=O)C1=C(C)OC(N)=C(C#N)C1c1c(C)nn(-c2ccccc2)c1Cl (stereo unspecified)	-7.4*	0.11	12	1.1
Cn1cc(C(=O)NCCN2CCN(c3ccccc3F)CC2)c2c3ccccc3n(C)c2c1=O	·	1.1	-5	-2
O=C(Nc1ccccc1C(F)(F)F)C1CC(=O)N(c2ccccc2F)C1 (stereo unspecified)	0.35	0.25	9	0.012
CCC(=O)Nc1cc2nn(-c3ccccc3)nc2cc1Cl	0.89	0.44	14	-5.4*
CC(=O)N(Cc1ccc(F)cc1)C1=C(NCc2ccccc2)C(=O)c2ccccc2C1=O	-4.3*	·	·	·
CCCCCNC(=O)C(C#N)c1nc2ccccc2nc1N1CCCC1 (stereo unspecified)	-0.12	0.24	15	0.84
Cn1c(Cn2cnc3ccccc32)nnc1SCC(=O)CC(=O)Nc1ccccc1	0.14	-0.74	-10	0.21
Cc1ccc(CSCC(=O)N/N=C/c2sccc2C)cc1	3.2*	·	·	·
